The target in assay [1] is Calcium/calmodulin-dependent protein kinase type 1 (Homo sapiens) (UniProt Q14012). In words: Inhibition of wild-type human full length CAMK1 (M1 to L370 residues) expressed in Escherichia coli BL21 assessed as residual activity at 1000 nM after 30 mins by Kinomescan method relative to control. The method, boiled down: (§1)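 Single-point screen at a fixed 1 µM, run within a 456-kinase DiscoveRx KINOMEscan panel. Each kinase's read-out is Percent Control, i.e. signal relative to a control without compound. Hits were scored by a Percent Control < 35 cut-off, and an S(35) selectivity score was calculated across the non-mutant kinases.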

The target of assay [2] is Receptor tyrosine-protein kinase erbB-4 (Homo sapiens) (UniProt Q15303). Briefly: Inhibition of wild-type human partial length ERBB4 (L690 to K994 residues) expressed in Escherichia coli BL21 assessed as residual activity at 1000 nM after 30 mins by Kinomescan method relative to control.
Assay [3] concerns the target Serine/threonine-protein kinase PLK1 (Homo sapiens) (UniProt P53350). Briefly: Inhibition of wild-type human partial length PLK1 (A33 to F325 residues) expressed in HEK293 cells assessed as residual activity at 1000 nM after 30 mins by Kinomescan method relative to control. Format: cell-based.
Assay [4] concerns the target Serine/threonine-protein kinase STK11 (Homo sapiens) (UniProt Q15831). Briefly: Inhibition of wild-type human full length LKB1 (M1 to Q433 residues) expressed in Escherichia coli BL21 assessed as residual activity at 1000 nM after 30 mins by Kinomescan method relative to control. The method, boiled down:
(§2)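 Single-concentration screen at 1 µM across a 456-kinase KINOMEscan panel. The read-out is Percent Control for each kinase.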

Assay [5] has as its system Hepatocyte growth factor receptor (Homo sapiens), P08581 [M1250T]. Briefly: Inhibition of human partial length MET M1250T mutant (D1010 to S1367 residues) expressed in Escherichia coli BL21 assessed as residual activity at 1000 nM after 30 mins by Kinomescan method relative to control. An outline of the steps: (§3)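 KINOMEscan binding panel of 456 kinases, with the test compound at a single concentration of 1 µM. Read-out is Percent Control.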

The target of assay [6] is Tyrosine-protein kinase Mer (Homo sapiens) (UniProt Q12866). In words: Inhibition of wild-type human partial length MERTK (R557 to L884 residues) expressed in Escherichia coli BL21 assessed as residual activity at 1000 nM after 30 mins by Kinomescan method relative to control.
Assay [7] concerns Mycobacterium tuberculosis. Briefly: Inhibition of wild-type Mycobacterium tuberculosis partial length PKNB (M1 to G279 residues) expressed in HEK293 cells assessed as residual activity at 1000 nM after 30 mins by Kinomescan method relative to control. The assay is classed as cell-based. The method, boiled down: as §1
For assay [8], the target named is High affinity nerve growth factor receptor (Homo sapiens) (UniProt P04629). In words: Inhibition of wild-type human partial length TRKA (G475 to G790 residues) expressed in HEK293 cells assessed as residual activity at 1000 nM after 30 mins by Kinomescan method relative to control. Format: cell-based.
Assay [9] addresses 5'-AMP-activated protein kinase catalytic subunit alpha-1 (Homo sapiens) (UniProt Q13131). Briefly: Inhibition of wild-type human partial length AMPK alpha1 (M1 to E306 residues) expressed in Escherichia coli BL21 assessed as residual activity at 1000 nM after 30 mins by Kinomescan method relative to control.
Assay [10] concerns the target Serine/threonine-protein kinase ULK1 (Homo sapiens) (UniProt O75385). Briefly: Inhibition of wild-type human partial length ULK1 (M1 to T309 residues) expressed in HEK293 cells assessed as residual activity at 1000 nM after 30 mins by Kinomescan method relative to control. Format: cell-based.
Assay [11] concerns the target Serine/threonine-protein kinase SIK2 (Homo sapiens) (UniProt Q9H0K1). In words: Inhibition of wild-type human full length SIK2 (M1 to N926 residues) expressed in Escherichia coli BL21 assessed as residual activity at 1000 nM after 30 mins by Kinomescan method relative to control.
Assay [12] concerns Tyrosine-protein kinase ABL1 (Homo sapiens), P00519 [F317L]. In words: Inhibition of human non-phosphorylated ABL1 F317L mutant (S229 to K512 residues) expressed in HEK293 cells assessed as residual activity at 1000 nM after 30 mins by Kinomescan method relative to control. Format: cell-based. An outline of the steps:
as §3

For assay [13], the target named is Cyclin-dependent kinase 18 (Homo sapiens) (UniProt Q07002). Briefly: Inhibition of wild-type human full length PCTK3 (M3 to F474 residues) expressed in Escherichia coli BL21 assessed as residual activity at 1000 nM after 30 mins by Kinomescan method relative to control. An outline of the steps:
as §2

Assay [14] has as its target Proto-oncogene tyrosine-protein kinase Src (Homo sapiens) (UniProt P12931). Briefly: Inhibition of wild-type human partial length SRC (L240 to L536 residues) expressed in Escherichia coli BL21 assessed as residual activity at 1000 nM after 30 mins by Kinomescan method relative to control.
The target of assay [15] is Serine/threonine-protein kinase PAK 6 (Homo sapiens) (UniProt Q9NQU5). Briefly: Inhibition of wild-type human partial length PAK6 (N298 to C681 residues) expressed in Escherichia coli BL21 assessed as residual activity at 1000 nM after 30 mins by Kinomescan method relative to control.
Assay [16] has as its target cGMP-dependent protein kinase 1 (Homo sapiens) (UniProt Q13976). In words: Inhibition of wild-type human partial length PRKG1 (L339 to F686 residues) expressed in Escherichia coli BL21 assessed as residual activity at 1000 nM after 30 mins by Kinomescan method relative to control.
Assay [17] has as its system Receptor-type tyrosine-protein kinase FLT3 (Homo sapiens), P36888 [N841I]. In words: Inhibition of human partial length FLT3 N841I mutant (V592 to Y969 residues) expressed in Escherichia coli BL21 assessed as residual activity at 1000 nM after 30 mins by Kinomescan method relative to control. An outline of the steps: as §3
For another assay, the species on record is Homo sapiens. Briefly: Inhibition of human partial length FLT3 ITD mutant expressed in Escherichia coli BL21 assessed as residual activity at 1000 nM after 30 mins by Kinomescan method relative to control. An outline of the steps: as §3
The target of assay [18] is Cyclin-dependent kinase-like 3 (Homo sapiens) (UniProt Q8IVW4). Briefly: Inhibition of wild-type human partial length CDKL3 (M1 to D327 residues) expressed in Escherichia coli BL21 assessed as residual activity at 1000 nM after 30 mins by Kinomescan method relative to control.
Assay [19] concerns Receptor-type tyrosine-protein kinase FLT3 (Homo sapiens), P36888 [D835V]. In words: Inhibition of human partial length FLT3 D835V mutant (V592 to Y969 residues) expressed in Escherichia coli BL21 assessed as residual activity at 1000 nM after 30 mins by Kinomescan method relative to control. The method, boiled down:
as §3

For assay [20], the target named is Mitogen-activated protein kinase 14 (Homo sapiens) (UniProt Q16539). In words: Inhibition of wild-type human full length p38-alpha (M1 to S360 residues) expressed in Escherichia coli BL21 assessed as residual activity at 1000 nM after 30 mins by Kinomescan method relative to control.
Chain of Mitogen-activated protein kinase 14 (Homo sapiens) (Q16539 whole entry, the tested form may be a part): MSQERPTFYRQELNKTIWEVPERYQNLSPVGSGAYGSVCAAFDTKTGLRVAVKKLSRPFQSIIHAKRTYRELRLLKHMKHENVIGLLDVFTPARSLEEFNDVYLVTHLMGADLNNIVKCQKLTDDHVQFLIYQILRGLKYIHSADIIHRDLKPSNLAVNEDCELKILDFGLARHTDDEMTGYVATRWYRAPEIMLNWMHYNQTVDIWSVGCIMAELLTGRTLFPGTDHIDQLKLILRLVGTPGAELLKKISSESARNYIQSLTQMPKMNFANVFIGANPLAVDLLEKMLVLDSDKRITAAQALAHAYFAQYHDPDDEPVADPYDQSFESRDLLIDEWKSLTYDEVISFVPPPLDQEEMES

Chain of Cyclin-dependent kinase 18 (Homo sapiens) (Q07002 whole entry, the tested form may be a part): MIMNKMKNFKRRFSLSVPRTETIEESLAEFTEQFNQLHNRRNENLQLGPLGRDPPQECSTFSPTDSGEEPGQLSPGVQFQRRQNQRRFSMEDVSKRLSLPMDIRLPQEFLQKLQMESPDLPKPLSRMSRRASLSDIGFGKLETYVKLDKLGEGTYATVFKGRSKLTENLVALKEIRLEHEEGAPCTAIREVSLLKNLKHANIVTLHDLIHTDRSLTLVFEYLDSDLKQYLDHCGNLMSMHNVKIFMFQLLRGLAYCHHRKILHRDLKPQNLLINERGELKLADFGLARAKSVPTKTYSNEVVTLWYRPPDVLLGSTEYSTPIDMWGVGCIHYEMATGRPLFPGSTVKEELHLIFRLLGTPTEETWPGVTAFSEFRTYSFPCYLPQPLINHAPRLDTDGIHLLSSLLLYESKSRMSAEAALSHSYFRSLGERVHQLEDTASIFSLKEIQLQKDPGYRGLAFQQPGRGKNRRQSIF
Chain of Receptor tyrosine-protein kinase erbB-4 (Homo sapiens) (Q15303 whole entry, the tested form may be a part): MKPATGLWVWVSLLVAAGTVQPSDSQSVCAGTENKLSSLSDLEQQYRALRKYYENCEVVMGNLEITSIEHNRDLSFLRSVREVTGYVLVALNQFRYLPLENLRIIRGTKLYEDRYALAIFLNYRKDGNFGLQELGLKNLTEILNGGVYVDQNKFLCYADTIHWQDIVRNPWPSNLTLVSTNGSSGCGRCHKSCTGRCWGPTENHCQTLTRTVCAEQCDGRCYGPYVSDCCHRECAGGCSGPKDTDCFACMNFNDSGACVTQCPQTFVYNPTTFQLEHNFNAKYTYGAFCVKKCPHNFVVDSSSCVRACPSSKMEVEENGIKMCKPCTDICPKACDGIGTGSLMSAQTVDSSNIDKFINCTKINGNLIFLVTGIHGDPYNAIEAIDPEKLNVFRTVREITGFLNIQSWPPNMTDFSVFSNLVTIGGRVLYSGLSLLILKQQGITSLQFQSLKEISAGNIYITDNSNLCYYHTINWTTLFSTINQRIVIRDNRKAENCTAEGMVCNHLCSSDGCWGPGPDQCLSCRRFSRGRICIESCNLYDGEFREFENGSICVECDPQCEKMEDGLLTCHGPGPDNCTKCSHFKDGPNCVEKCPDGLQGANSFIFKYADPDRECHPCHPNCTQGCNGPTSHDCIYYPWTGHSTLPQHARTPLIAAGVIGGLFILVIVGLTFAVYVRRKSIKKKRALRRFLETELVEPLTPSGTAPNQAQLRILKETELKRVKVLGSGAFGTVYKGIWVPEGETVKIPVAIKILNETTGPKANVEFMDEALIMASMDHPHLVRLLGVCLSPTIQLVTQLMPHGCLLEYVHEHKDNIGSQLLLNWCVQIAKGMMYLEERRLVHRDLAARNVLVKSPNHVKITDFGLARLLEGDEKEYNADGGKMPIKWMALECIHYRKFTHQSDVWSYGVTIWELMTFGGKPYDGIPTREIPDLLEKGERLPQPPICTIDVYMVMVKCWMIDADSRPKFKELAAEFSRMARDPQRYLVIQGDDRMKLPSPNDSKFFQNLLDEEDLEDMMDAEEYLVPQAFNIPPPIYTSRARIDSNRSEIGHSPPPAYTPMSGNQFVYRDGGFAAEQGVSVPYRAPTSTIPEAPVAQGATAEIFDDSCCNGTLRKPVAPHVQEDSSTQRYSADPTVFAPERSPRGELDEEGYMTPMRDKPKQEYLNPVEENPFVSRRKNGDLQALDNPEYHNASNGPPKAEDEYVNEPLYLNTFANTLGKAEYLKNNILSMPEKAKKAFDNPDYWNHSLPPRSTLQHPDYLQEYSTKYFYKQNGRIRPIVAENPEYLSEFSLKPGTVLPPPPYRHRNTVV
Chain of Tyrosine-protein kinase ABL1 (Homo sapiens), P00519 [F317L] (P00519 whole entry F317L, the tested form may be a part): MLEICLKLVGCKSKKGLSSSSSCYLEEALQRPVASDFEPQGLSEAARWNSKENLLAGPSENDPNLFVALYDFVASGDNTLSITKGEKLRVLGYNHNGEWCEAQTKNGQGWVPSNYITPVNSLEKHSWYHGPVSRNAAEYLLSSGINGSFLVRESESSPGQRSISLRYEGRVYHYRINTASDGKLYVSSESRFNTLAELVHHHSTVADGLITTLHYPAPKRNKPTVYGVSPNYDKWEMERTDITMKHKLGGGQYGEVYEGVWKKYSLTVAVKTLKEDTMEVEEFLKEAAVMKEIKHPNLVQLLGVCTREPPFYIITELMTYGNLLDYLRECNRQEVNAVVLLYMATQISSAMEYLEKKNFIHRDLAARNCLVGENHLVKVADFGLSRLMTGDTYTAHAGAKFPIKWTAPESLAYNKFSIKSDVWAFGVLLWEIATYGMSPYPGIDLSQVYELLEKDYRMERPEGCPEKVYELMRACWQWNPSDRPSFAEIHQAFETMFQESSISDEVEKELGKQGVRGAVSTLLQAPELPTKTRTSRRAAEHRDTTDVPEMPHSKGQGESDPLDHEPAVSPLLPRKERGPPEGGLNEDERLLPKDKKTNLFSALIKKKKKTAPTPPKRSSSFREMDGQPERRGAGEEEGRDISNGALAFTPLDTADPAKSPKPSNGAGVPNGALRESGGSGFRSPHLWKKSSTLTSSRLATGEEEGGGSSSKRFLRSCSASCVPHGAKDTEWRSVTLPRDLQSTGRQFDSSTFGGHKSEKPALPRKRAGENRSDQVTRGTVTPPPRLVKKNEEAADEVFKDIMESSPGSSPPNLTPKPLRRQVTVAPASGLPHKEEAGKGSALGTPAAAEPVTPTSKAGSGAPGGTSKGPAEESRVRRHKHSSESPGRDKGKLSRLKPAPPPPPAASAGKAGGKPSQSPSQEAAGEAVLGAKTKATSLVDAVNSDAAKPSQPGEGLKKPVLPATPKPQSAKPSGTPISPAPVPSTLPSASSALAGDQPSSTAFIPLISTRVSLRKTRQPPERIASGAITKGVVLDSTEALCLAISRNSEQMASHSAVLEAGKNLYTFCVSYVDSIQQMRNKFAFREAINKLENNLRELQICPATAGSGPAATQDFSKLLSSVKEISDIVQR
Chain of Serine/threonine-protein kinase PAK 6 (Homo sapiens) (Q9NQU5 whole entry, looked up, the tested form may be a part): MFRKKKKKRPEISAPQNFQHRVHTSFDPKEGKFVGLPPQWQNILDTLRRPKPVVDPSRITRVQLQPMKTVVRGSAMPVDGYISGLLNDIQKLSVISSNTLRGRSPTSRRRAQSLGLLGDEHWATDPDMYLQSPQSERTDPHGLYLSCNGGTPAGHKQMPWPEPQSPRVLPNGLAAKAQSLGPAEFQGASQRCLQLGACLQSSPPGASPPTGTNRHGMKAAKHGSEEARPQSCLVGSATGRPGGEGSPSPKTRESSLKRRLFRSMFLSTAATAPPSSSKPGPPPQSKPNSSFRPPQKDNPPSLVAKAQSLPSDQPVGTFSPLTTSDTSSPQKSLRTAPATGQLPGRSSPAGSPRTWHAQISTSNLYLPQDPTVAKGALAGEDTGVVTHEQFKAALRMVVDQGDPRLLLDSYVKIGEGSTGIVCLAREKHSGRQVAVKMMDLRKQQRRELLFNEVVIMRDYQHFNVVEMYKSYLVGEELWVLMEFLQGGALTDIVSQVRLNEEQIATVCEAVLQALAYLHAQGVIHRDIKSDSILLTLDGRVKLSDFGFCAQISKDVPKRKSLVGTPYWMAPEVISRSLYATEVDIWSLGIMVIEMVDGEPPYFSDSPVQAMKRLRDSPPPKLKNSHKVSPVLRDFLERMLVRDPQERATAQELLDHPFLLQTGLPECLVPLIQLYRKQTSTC
Chain of Serine/threonine-protein kinase ULK1 (Homo sapiens) (O75385 whole entry, the tested form may be a part): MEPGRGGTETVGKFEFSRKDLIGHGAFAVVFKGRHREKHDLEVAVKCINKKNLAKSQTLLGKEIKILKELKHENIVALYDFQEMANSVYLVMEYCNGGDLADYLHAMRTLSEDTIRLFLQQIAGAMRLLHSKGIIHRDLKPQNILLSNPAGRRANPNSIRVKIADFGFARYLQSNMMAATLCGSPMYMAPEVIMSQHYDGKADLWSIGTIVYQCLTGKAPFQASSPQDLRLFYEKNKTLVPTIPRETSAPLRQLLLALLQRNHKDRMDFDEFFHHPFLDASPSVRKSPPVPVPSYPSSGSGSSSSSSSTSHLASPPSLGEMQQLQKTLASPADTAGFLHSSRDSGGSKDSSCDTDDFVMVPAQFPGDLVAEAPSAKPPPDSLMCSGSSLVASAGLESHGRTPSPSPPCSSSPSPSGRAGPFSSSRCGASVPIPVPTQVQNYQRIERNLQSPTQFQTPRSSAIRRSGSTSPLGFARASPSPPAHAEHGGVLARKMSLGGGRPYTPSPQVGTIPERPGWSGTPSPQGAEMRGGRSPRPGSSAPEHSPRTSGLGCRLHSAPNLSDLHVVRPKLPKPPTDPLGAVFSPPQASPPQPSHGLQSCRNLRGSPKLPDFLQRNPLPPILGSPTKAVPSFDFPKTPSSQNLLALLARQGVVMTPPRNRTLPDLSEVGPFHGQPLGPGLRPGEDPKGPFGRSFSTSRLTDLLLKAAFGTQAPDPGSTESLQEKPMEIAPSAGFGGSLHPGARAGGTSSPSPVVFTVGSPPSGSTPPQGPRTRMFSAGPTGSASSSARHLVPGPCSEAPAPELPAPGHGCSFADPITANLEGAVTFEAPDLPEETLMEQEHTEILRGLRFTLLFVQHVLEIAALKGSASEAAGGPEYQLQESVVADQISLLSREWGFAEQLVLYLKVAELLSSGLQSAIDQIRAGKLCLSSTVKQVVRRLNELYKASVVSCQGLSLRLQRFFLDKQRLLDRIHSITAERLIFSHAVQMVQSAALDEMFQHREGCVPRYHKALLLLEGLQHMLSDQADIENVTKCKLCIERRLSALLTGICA

`COc1cc(OC)c(Cl)c(N2Cc3cnc(Nc4ccc(F)cc4)nc3N(C3CCN(C(=O)/C=C/CN(C)C)CC3)C2=O)c1Cl`: the Activity came out at 100% in assay [1]; 98% in assay [2]; 100% in [3]; 100% in assay [4]; 100% in assay [5]; 85% in [6]. Moreover, the Activity in assay [7] was determined as 100%; in assay [8], 38%; in assay [9], 96%; in assay [10], 89%; in [11], 89%; in assay [12] it was 96%. Besides, the Activity in assay [13] turned out to be 93%; in assay [14], 11%; in assay [15] it was 100%; in [16], 100%; in assay [17], 88%; in the assay filed under Homo sapiens, 78%. In addition, the Activity in [18] came to 89%; in assay [19] it was 80%; in [20] it was 98%.

Values taken from ChEMBL document CHEMBL4043093, “2-Oxo-3, 4-dihydropyrimido[4, 5-d]pyrimidinyl derivatives as new irreversible pan fibroblast growth factor receptor (FGFR) inhibitors” (Eur J Med Chem, 2017).
